Test results reported in ChEMBL document CHEMBL1122181 (J Med Chem, 1982).
The source made the active and inactive calls. No cut-off for these calls is given here.

Legend:
Mus musculus [1] = experiment: Analgesic activity was determined by tail flick assay after subcutaneous administration in mice; type: functional; conditions: sc
Outline: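 Tail-flick method; compound given subcutaneously in normal saline. Potency derived by probit analysis, reported with 95% confidence limits.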

Mus musculus [2] = experiment: Analgesic activity was determined by writhing test after subcutaneous administration in mice; type: functional; conditions: sc
Outline: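 Phenylquinone-induced writhing; compound given subcutaneously in distilled water. Potency derived by probit analysis, reported with 95% confidence limits.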

Mus musculus [3] = experiment: Analgesic activity was determined by tail flick assay after subcutaneous administration in mice; Inactive; type: functional, organism-based

Row | SMILES | ED50 (Mus musculus [1]) [mg/kg] | ED50 (Mus musculus [2]) [mg/kg] | ED50 (Mus musculus [3])
1 | CN1CC[C@]23CCCC[C@H]2[C@H]1Cc1ccc(O)cc13 [LEVORPHANOL] | 1.3 | 0.1 | 
2 | COc1ccc2c3c1O[C@H]1[C@@H](O)C=C[C@H]4[C@@H](C2)N(C)CC[C@@]341 [CODEINE] | 39 | 2.3 | 
3 | CN1CC[C@]23c4c5ccc(O)c4O[C@H]2[C@@H](O)C=C[C@H]3[C@H]1C5 [MORPHINE] | 4.06 | 0.46 | 
4 | COc1ccc2c(c1)C13CCCCC1C(C2)N(C)CC3 (stereo not drawn) [RACEMETHORPHAN] | 6.78 | 0.64 | 
5 | CN1CCC23CCCCC2C1Cc1ccc(OC(C)(C)C)cc13 (configuration not stated) | 5.81 | 5 | 
6 | CN1CCC23c4c5ccc(OC(C)(C)C)c4O[C@H]2[C@@H](O)C=CC3C1C5 (some centres not stated) |  | 26.8 | inactive
